# Source: ChEMBL document CHEMBL3352012, “Synthesis and evaluation of novel podophyllotoxin derivatives as potential antitumor agents” (Eur J Med Chem, 2014)
# Active and inactive are the calls of the source. The rule behind the calls is not given here.
# Experiments:
# K562 [1] = assay: Resistance index, ratio of IC50 for human K562/A02 cells to IC50 for human K562 cells; type: functional
# HeLa = assay: Cytotoxicity against human HeLa cells after 48 hrs by MTT assay; type: functional, cell-based
# In short: (§1)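 Cells kept in RPMI-1640 with 10% FBS, 2 mmol/L glutamine, penicillin and streptomycin at 37 °C, 5% CO2. Seeded at 5 × 10³ cells/well and left 24 h to attach, then exposed to compounds or etoposide reference for 48 h. MTT (5 mg/mL) added for 4 h at 37 °C, supernatant removed, formazan dissolved in DMSO, absorbance read at 490 nm.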
# [2] = Cytotoxicity against human K562/A02 cells after 48 hrs by MTT assay; type: functional, cell-based; settings: K562/A02, 48 h; in short: as §1
# K562 [3] = assay: Cytotoxicity against human K562 cells after 48 hrs by MTT assay; type: functional, cell-based; settings: K562, 48 h; in short: as §1
# K562/A02 [4] = assay: Induction of apoptosis in human K562/A02 cells assessed as necrotic cells level at 6 uM after 48 hrs by Annexin V-FITC and propidium iodide double staining based flow cytometry (reference value: 1.53%); type: functional
# [5] = Reduction in MDR1 mRNA expression in human K562/A02 cells at 6 uM incubated for 48 hrs by RT-PCR method; type: functional, cell-based
# In short: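 K562 and K562/A02 cells seeded 1 × 10⁵/well in 10% FCS/RPMI-1640; compound added 24 h later, then cultured another 48 h. Total RNA extracted with Trizol, checked at 260/280 nm, reverse transcribed; MDR-1 (157 bp) and β-actin (540 bp) amplified, products run on agarose gel, stained, MDR-1 normalised to β-actin against untreated control.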
# K562/A02 [6] = assay: Induction of apoptosis in human K562/A02 cells assessed as early apoptotic cells level at 6 uM after 48 hrs by Annexin V-FITC and propidium iodide double staining based flow cytometry (reference value: 6.23%); type: functional
# K562/A02 [7] = assay: Induction of apoptosis in human K562/A02 cells assessed as viable cells level at 6 uM after 48 hrs by Annexin V-FITC and propidium iodide double staining based flow cytometry (reference value: 90.7%); type: functional
# K562/A02 [8] = assay: Induction of apoptosis in human K562/A02 cells assessed as late apoptotic cells level at 6 uM after 48 hrs by Annexin V-FITC and propidium iodide double staining based flow cytometry (reference value: 1.58%); type: functional
smiles,measurement,setting,value
COc1cc([C@@H]2c3cc4c(cc3[C@@H](NCc3ccco3)[C@H]3COC(=O)[C@H]23)OCO4)cc(OC)c1OC,Ratio IC50,K562 [1],1.89
same,IC50,HeLa,1.53 µM
same,IC50,[2],10.9 µM
same,IC50,K562 [3],5.78 µM
COc1cc([C@@H]2c3cc4c(cc3[C@@H](NCc3ccco3)[C@H]3COC(=O)[C@H]23)OCO4)cc(OC)c1O,Ratio IC50,K562 [1],>100
same,IC50,HeLa,70.5 µM
same,IC50,[2],> 1000 µM
same,IC50,K562 [3],> 100 µM
COc1cc([C@@H]2c3cc4c(cc3[C@@H](NCc3ccc(CN5CCCC5)o3)[C@H]3COC(=O)[C@H]23)OCO4)cc(OC)c1OC,Ratio IC50,K562 [1],6.43
same,IC50,HeLa,1.4 µM
same,IC50,[2],40.2 µM
same,IC50,K562 [3],6.25 µM
COc1cc([C@@H]2c3cc4c(cc3[C@@H](O[C@@H]3O[C@@H]5CO[C@@H](C)O[C@H]5[C@H](O)[C@H]3O)[C@H]3COC(=O)[C@H]23)OCO4)cc(OC)c1O [ETOPOSIDE],Ratio IC50,K562 [1],69.29
same,Activity,K562/A02 [4],2.52%
same,MDR1 mRNA reduction (qualitative),[5],Active
same,Activity,K562/A02 [6],28.4%
same,Activity,K562/A02 [7],61.1%
same,Activity,K562/A02 [8],7.98%
same,IC50,[2],235 µM
same,IC50,K562 [3],3.39 µM
COc1cc([C@@H]2c3cc4c(cc3[C@@H](NCc3ccc(C)o3)[C@H]3COC(=O)[C@H]23)OCO4)cc(OC)c1O,Ratio IC50,K562 [1],34.23
same,IC50,HeLa,60.5 µM
same,IC50,[2],> 1000 µM
same,IC50,K562 [3],65.9 µM
COc1cc([C@@H]2c3cc4c(cc3[C@@H](NCc3ccc(CN(C)C)o3)[C@H]3COC(=O)[C@H]23)OCO4)cc(OC)c1OC,Ratio IC50,K562 [1],5.11
same,IC50,HeLa,14.2 µM
same,IC50,[2],35.3 µM
same,IC50,K562 [3],6.91 µM
CCN1CCN(Cc2ccc(CN[C@@H]3c4cc5c(cc4[C@@H](c4cc(OC)c(OC)c(OC)c4)[C@H]4C(=O)OC[C@@H]43)OCO5)o2)CC1,Ratio IC50,K562 [1],>100
same,IC50,HeLa,> 100 µM
same,IC50,[2],> 1000 µM
same,IC50,K562 [3],> 100 µM
COc1cc([C@@H]2c3cc4c(cc3[C@@H](NCc3ccc(CN5CCN(C)CC5)o3)[C@H]3COC(=O)[C@H]23)OCO4)cc(OC)c1O,Ratio IC50,K562 [1],24.61
same,IC50,HeLa,2.42 µM
same,IC50,[2],200 µM
same,IC50,K562 [3],8.13 µM
COc1cc([C@@H]2c3cc4c(cc3[C@@H](NCc3ccc(CN5CCCC5)o3)[C@H]3COC(=O)[C@H]23)OCO4)cc(OC)c1O,Ratio IC50,K562 [1],4.67
same,MDR1 mRNA reduction (qualitative),[5],Active
same,IC50,HeLa,1.21 µM
same,IC50,[2],24.7 µM
same,IC50,K562 [3],5.28 µM
